# ChEMBL document CHEMBL3352207, “Kinase domain inhibition of leucine rich repeat kinase 2 (LRRK2) using a [1,2,4]triazolo[4,3-b]pyridazine scaffold” (Bioorg Med Chem Lett, 2014)
# How the values were obtained:
# [1] = Cmax in mouse at 300 mg/kg/day, po for 14 days; format: ADME, organism-based; design: dose 300 mg/kg/day, route oral; conditions: in vivo
# Procedure, shortened: (§1)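 Mice were dosed orally at 0, 30 and 300 mg/kg/day for 14 days, 5 males per dose group, in a PK/PD study.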
# [2] = AUC (0 to 24 hrs) in mouse at 30 mg/kg/day, po for 14 days; format: ADME, organism-based; design: dose 30 mg/kg/day, time < 24 hr, route oral; conditions: plasma; procedure, shortened: as §1
# [3] = AUC (0 to 24 hrs) in mouse at 300 mg/kg/day, po for 14 days; format: ADME, organism-based; design: time < 24 hr, dose 300 mg/kg/day, route oral; conditions: plasma; procedure, shortened: as §1
# [4] = Ratio of AUC (0 to tlast) in brain to plasma of rat at 10 mg/kg; format: ADME, organism-based; design: dose 10 mg/kg; conditions: brain and plasma
# [5] = Ratio of drug level in kidney to plasma of LRRK2 G2019S transgenic mouse kidney at 30 to 300 mg/kg/day; conditions: kidney and plasma
# [6] = Cmax in mouse at 30 mg/kg/day, po for 14 days; format: ADME, organism-based; design: dose 30 mg/kg/day, route oral; conditions: in vivo; procedure, shortened: as §1
smiles,measurement,setting,value
COc1ccc(OC)c(Sc2ccc3nnc(-c4cnn(C)c4)n3n2)c1,Cmax,[1],12900 ng/mL
same,AUC at 24 h,[2],350 ng·h/mL
same,AUC at 24 h,[3],20900 ng·h/mL
same,Kp,[4],0.14
same,Kp,[5],2
same,Cmax,[6],200 ng/mL
